The source made the active and inactive calls. The rule behind the calls is not given here.
Experiments:
HeLa [1] = experiment: Induction of ER stress in human HeLa cells assessed as expression of CHOP and Grp78
HeLa [2] = experiment: Cell cycle arrest in human HeLa cells assessed as accumulation at G0/G1 phase at 7 uM after 72 hrs by propidium iodide staining -based flow cytometry (reference value: 66.9 %); format: functional
Method in brief: (§1)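 HeLa seeded at 100 000 cells/well, treated next day with 0.78, 7 or 21 µM for 24, 48 or 72 h. Adherent plus floating cells collected, PBS-washed, fixed overnight in 70% ethanol at −20 °C, RNase A 30 µg/ml 1 h RT, propidium iodide 16.7 µg/ml 30 min dark; DNA content by flow cytometry, phase percentages including subG1 reported.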

HeLa [3] = experiment: Cell cycle arrest in human HeLa cells assessed as accumulation at subG1 phase at 0.78 uM after 48 hrs by propidium iodide staining -based flow cytometry (reference value: 8.5 %); format: functional
Method in brief: as §1

HeLa [4] = experiment: Cell cycle arrest in human HeLa cells assessed as accumulation at G2/M phase at 21 uM after 24 hrs by propidium iodide staining -based flow cytometry (reference value: 11.7 %); format: functional
Method in brief: as §1

HeLa [5] = experiment: Cell cycle arrest in human HeLa cells assessed as accumulation at G0/G1 phase at 7 uM after 24 hrs by propidium iodide staining -based flow cytometry (reference value: 60.6 %); format: functional
Method in brief: as §1

HeLa [6] = experiment: Cell cycle arrest in human HeLa cells assessed as accumulation at G2/M phase at 7 uM after 48 hrs by propidium iodide staining -based flow cytometry (reference value: 9.9 %); format: functional
Method in brief: as §1

HeLa [7] = experiment: Induction of CHOP expression in human HeLa cells at 0.09 to 7 uM after 48 hrs by Western blot analysis; format: functional, cell-based
Method in brief: (§2)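 Log-phase HeLa exposed to a concentration series for 48 h, or to 7 µM over a time course. Extracts resolved on 10% SDS gels, blotted to nitrocellulose, blocked 5% milk; anti-CHOP 1:1000 in 5% BSA overnight at 4 °C, HRP secondary 1:5000 2 h RT, ECL detection; ERK2 reprobe as loading control.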

SW-620 = experiment: Cytotoxicity against human SW620 cells after 72 hrs by MTT assay; format: functional, cell-based; conditions: SW-620, 72 h
Method in brief: (§3)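 MTT assay: 3000 cells/well seeded, compound added next day, each concentration in quadruplicate, 72 h at 37 °C; medium replaced with 20 µg MTT/well for 4 h, formazan dissolved in DMSO, OD 545 nm. […] Fibroblasts: normal skin fibroblasts from donor, DMEM/10% FBS, used at 32 and 36 population doublings.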

HeLa [8] = experiment: Cell cycle arrest in human HeLa cells assessed as accumulation at G2/M phase at 0.78 uM after 24 hrs by propidium iodide staining -based flow cytometry (reference value: 11.7 %); format: functional
Method in brief: as §1

HeLa [9] = experiment: Cell cycle arrest in human HeLa cells assessed as accumulation at G2/M phase at 0.78 uM after 72 hrs by propidium iodide staining -based flow cytometry (reference value: 9.7 %); format: functional
Method in brief: as §1

[10] = Therapeutic index, ratio IC50 for human SW620 cells to IC50 for normal human fibroblasts; format: cell-based, SW-620; conditions: SW620 cells versus normal human fibroblasts, read-out: Ratio IC50
Method in brief: (§4)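 IC50 values came from an MTT assay. Cells were seeded at 3000 per well and dosed the next day, with each concentration in quadruplicate. After 72 h at 37 °C, MTT (20 µg/well) was added for 4 h; formazan was dissolved in DMSO and read at 545 nm. Each experiment was done three times. Normal skin fibroblasts were used at 32 and 36 population doublings. T.I. = tumor-cell IC50 / fibroblast IC50.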

[11] = Stability of the compound in DMSO after 26.25 hrs by LC/MS/MS analysis in presence of 10% FBS; format: physicochemical; conditions: cattle, DMSO with 10% FBS; read-out: Stability
HeLa [12] = experiment: Cell cycle arrest in human HeLa cells assessed as accumulation at G2/M phase at 21 uM after 48 hrs by propidium iodide staining -based flow cytometry (reference value: 9.9 %); format: functional
Method in brief: as §1

HeLa [13] = experiment: Cell cycle arrest in human HeLa cells assessed as accumulation at S phase at 21 uM after 24 hrs by propidium iodide staining -based flow cytometry(reference value: 27.7 %); format: functional
Method in brief: as §1

HeLa [14] = experiment: Cell cycle arrest in human HeLa cells assessed as accumulation at G2/M phase at 21 uM after 72 hrs by propidium iodide staining -based flow cytometry (reference value: 9.7 %); format: functional
Method in brief: as §1

HEp-2 = experiment: Cytotoxicity against human Hep2 cells after 72 hrs by MTT assay; format: functional, cell-based; conditions: HEp-2, 72 h
Method in brief: as §3

HeLa [15] = experiment: Cell cycle arrest in human HeLa cells assessed as accumulation at subG1 phase at 0.78 uM after 72 hrs by propidium iodide staining -based flow cytometry (reference value: 7.2 %); format: functional
Method in brief: as §1

HeLa [16] = experiment: Induction of apoptotis in human HeLa cells assessed as cleavage of procaspase 8 at 7 uM after 48 hrs by Western blot analysis; format: functional, cell-based
Method in brief: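 HeLa cells were treated for 48 h at 7 µM and analysed by Western blot (10% SDS gels, nitrocellulose, HRP secondary, ECL, ERK2 loading control) for cleavage of apoptotic proteins. Antibodies: anti-PARP 1:4000; anti-caspase-3 and anti-caspase-8 1:1000; rabbit polyclonal anti-caspase-9 1:1000.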

HeLa [17] = experiment: Induction of CHOP expression in human HeLa cells at 7 uM up to 8 hrs by Western blot analysis; format: functional, cell-based
Method in brief: as §2

[18] = Therapeutic index, ratio IC50 for human RT112 cells to IC50 for normal human fibroblasts; format: cell-based, RT-112; conditions: RT112 cells versus normal human fibroblasts, read-out: Ratio IC50
Method in brief: as §4

HeLa [19] = experiment: Induction of apoptotis in human HeLa cells assessed as morphological changes at 7 uM after 48 hrs by acridine orange and […] staining based epifluorescent microscopic analysis; format: functional, cell-based
Method in brief: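 After 48 h at 7 µM, adherent and floating HeLa cells were pooled and resuspended in medium. AO (15 µg/mL stock) and EtBr (50 µg/mL stock) were added. Under epifluorescence, apoptosis was scored from condensed chromatin and apoptotic bodies, which distinguish it from necrosis.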

HeLa [20] = experiment: Cell cycle arrest in human HeLa cells assessed as accumulation at S phase at 7 uM after 24 hrs by propidium iodide staining -based flow cytometry (reference value: 27.7 %); format: functional
Method in brief: as §1

HeLa [21] = experiment: Cell cycle arrest in human HeLa cells assessed as accumulation at subG1 phase at 7 uM after 48 hrs by propidium iodide staining -based flow cytometry (reference value: 8.5 %); format: functional
Method in brief: as §1

HeLa [22] = experiment: Cell cycle arrest in human HeLa cells assessed as accumulation at G0/G1 phase at 21 uM after 24 hrs by propidium iodide staining -based flow cytometry (reference value: 60.6 %); format: functional
Method in brief: as §1

HeLa [23] = experiment: Cell cycle arrest in human HeLa cells assessed as accumulation at G2/M phase at 7 uM after 72 hrs by propidium iodide staining -based flow cytometry (reference value: 9.7 %); format: functional
Method in brief: as §1

HeLa [24] = experiment: Cell cycle arrest in human HeLa cells assessed as accumulation at G0/G1 phase at 0.78 uM after 24 hrs by propidium iodide staining -based flow cytometry (reference value: 60.6 %); format: functional
Method in brief: as §1

HeLa [25] = experiment: Cell cycle arrest in human HeLa cells assessed as accumulation at S phase at 21 uM after 72 hrs by propidium iodide staining -based flow cytometry (reference value: 23.5 %); format: functional
Method in brief: as §1

Structure (SMILES): CC(=O)N(/N=N/c1ccc([N+](=O)[O-])cc1Cl)c1ccc([N+](=O)[O-])cc1Cl
- Activity (HeLa [1]): Active
- Activity (HeLa [2]): 77.1%
- Activity (HeLa [3]): 15.8%
- Activity (HeLa [4]): 10.5%
- Activity (HeLa [5]): 69.3%
- Activity (HeLa [6]): 9.6%
- Activity (HeLa [7]): Active
- IC50 (SW-620): 450 nM
- Activity (HeLa [8]): 10.5%
- Activity (HeLa [9]): 8.4%
- selectivity ratio [10]: 0.032
- remaining at 26.25 h [11]: 57%
- Activity (HeLa [12]): 11.9%
- Activity (HeLa [13]): 20.2%
- Activity (HeLa [14]): 8.4%
- IC50 (HEp-2): 620 nM
- Activity (HeLa [15]): 17.6%
- Activity (HeLa [16]): Active
- Activity (HeLa [17]): inactive
- selectivity ratio [18]: 0.514
- Activity (HeLa [19]): Active
- Activity (HeLa [20]): 20.8%
- Activity (HeLa [21]): 23.8%
- Activity (HeLa [22]): 69.3%
- Activity (HeLa [23]): 7.6%
- Activity (HeLa [24]): 74.4%
- Activity (HeLa [25]): 12.6%
